Source: ChEMBL document CHEMBL4480406, “Discovery of an SSTR2-Targeting Maytansinoid Conjugate (PEN-221) with Potent Activity in Vitro and in Vivo” (J Med Chem, 2019)
Where a SMILES comes first, the peptide text is derived from it. [ ]: non-standard residue; d: D form. The star is where a group is joined. Dolaproine = CO[C@@H]([C@@H]1CCCN1)[C@@H](C)C(=O)O; Dil = CC[C@H](C)[C@H](NC)[C@@H](CC(=O)O)OC; X1 = C[C@@H](N*)[C@@H](O)c1ccccc1; NMeV = CN[C@H](C(=O)O)C(C)C

Key:
NCI-H524 [1] = assay: Cytotoxicity in human NCI-H524 cells pre-incubated for 2 hrs in presence of 100 uM octreotide followed by compound wash out and subsequently incubated for 70 hrs by Cell Titer Glo assay; type: functional, cell-based
Summary of the method: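 Octreotide receptor-blockade variant: NCI-H524 cells (5,000/well) were pretreated with octreotide acetate for 30 min, then given compound for 2 h in a ten-point three-fold series.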

NCI-H524 [2] = assay: Cytotoxicity in human NCI-H524 cells pre-incubated for 2 hrs followed by compound wash out and subsequently incubated for 70 hrs by Cell Titer Glo assay; type: functional, cell-based
Summary of the method: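 Cells were then spun, washed with fresh medium, resuspended and grown a further 70 h. Proliferation was read by CellTiter-Glo luminescence, and % inhibition calculated relative to vehicle. IC50 came from a four-parameter nonlinear fit.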

[3] = Drug uptake in tumor of CrTac:NCr-Foxn1nu mouse xenografted with human NCI-H69 cells assessed as DM1 level at 1 mg/kg, iv measured after 24 hrs by LC-MS/MS analysis relative to DM1 alone; type: ADME, organism-based, Neoplasm; conditions: in vivo
Summary of the method: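 NCI-H69 subcutaneous tumors of 250-600 mm3 in nude mice, groups of 3, dosed i.v. Free DM1 was given in 10% propylene glycol/WFI, conjugates in 10% propylene glycol/5 mM citrate pH 4. Tumors were excised at 24 h and homogenized 1:4 (w/v) in 0.1 M ammonium bicarbonate pH 8.0. Homogenate was reduced with TCEP in acetonitrile (15 min, 37 °C), capped with 0.2 M NEM (15 min, 37 °C), and DM1-NEM quantified by LC-MS/MS against standards in blank tumor homogenate. Values were normalized to DM1 dose.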

[4] = molecular target: Somatostatin receptor type 2 (Homo sapiens, UniProt P30874); assay: Displacement of [125I]somatostatin from human SSTR2 expressed in CHO-K1 cell membranes after 240 mins
Chain of Somatostatin receptor type 2 (P30874 whole entry): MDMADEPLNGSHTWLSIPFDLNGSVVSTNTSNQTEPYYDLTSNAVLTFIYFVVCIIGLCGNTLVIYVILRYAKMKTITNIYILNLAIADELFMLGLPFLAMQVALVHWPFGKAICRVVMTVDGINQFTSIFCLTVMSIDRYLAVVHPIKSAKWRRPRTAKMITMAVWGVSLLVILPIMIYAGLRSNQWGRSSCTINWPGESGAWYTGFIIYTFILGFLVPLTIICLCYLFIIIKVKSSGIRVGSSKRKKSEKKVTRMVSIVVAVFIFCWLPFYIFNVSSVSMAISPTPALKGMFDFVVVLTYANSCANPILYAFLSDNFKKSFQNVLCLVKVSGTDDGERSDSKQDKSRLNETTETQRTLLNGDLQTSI
Summary of the method: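 Membranes from CHO-K1 cells stably expressing human SSTR2, prepared in modified HEPES pH 7.4. Nonspecific binding was defined with 1 µM somatostatin. Bound ligand was measured by filtration, 3 washes and counting. Six test concentrations were run, top 10 nM, in five-fold dilutions.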

Structure (SMILES) | IC50 (NCI-H524 [1]) [nM] | IC50 (NCI-H524 [2]) [nM] | Drug uptake [3] | Ki [4] [nM]
COc1cc2cc(c1Cl)N(C)C(=O)C[C@H](OC(=O)[C@H](C)N(C)C(=O)CCSSCCNC(=O)[C@@H](NC(=O)[C@@H]1CSSC[C@H](NC(=O)[C@H](N)Cc3ccccc3)C(=O)N[C@@H](Cc3ccc(O)cc3)C(=O)N[C@H](Cc3c[nH]c4ccccc34)C(=O)N[C@@H](CCCCN)C(=O)N[C@@H]([C@@H](C)O)C(=O)N1)[C@@H](C)O)[C@@]1(C)O[C@H]1[C@H](C)[C@@H]1C[C@@](O)(NC(=O)O1)[C@H](OC)/C=C/C=C(\C)C2 | 528 | 44 | Active | –
CC[C@H](C)[C@@H]([C@@H](CC(=O)N1CCC[C@H]1[C@H](OC)[C@@H](C)C(=O)N[C@H](C)[C@@H](O)c1ccccc1)OC)N(C)C(=O)[C@@H](NC(=O)[C@H](C(C)C)N(C)C(=O)OCCSSCCCN[C@H](Cc1ccccc1)C(=O)N[C@H]1CSSC[C@@H](C(=O)N[C@H](CO)[C@@H](C)O)NC(=O)[C@H]([C@@H](C)O)NC(=O)[C@H](CCCCN)NC(=O)[C@@H](Cc2c[nH]c3ccccc23)NC(=O)[C@H](Cc2ccccc2)NC1=O)C(C)C | 560 | 1470 | – | 0.26
COc1cc2cc(c1Cl)N(C)C(=O)C[C@H](OC(=O)[C@H](C)N(C)C(=O)CCSSC[C@H](NC(=O)[C@@H]1CSSC[C@H](NC(=O)[C@H](N)Cc3ccccc3)C(=O)N[C@@H](Cc3ccc(O)cc3)C(=O)N[C@H](Cc3c[nH]c4ccccc34)C(=O)N[C@@H](CCCCN)C(=O)N[C@@H]([C@@H](C)O)C(=O)N1)C(=O)O)[C@@]1(C)O[C@H]1[C@H](C)[C@@H]1C[C@@](O)(NC(=O)O1)[C@H](OC)/C=C/C=C(\C)C2 | 1600 | 183 | – | 0.013
COc1cc2cc(c1Cl)N(C)C(=O)C[C@H](OC(=O)[C@H](C)N(C)C(=O)CCSSCCCN[C@H](Cc1ccccc1)C(=O)N[C@H]1CSSC[C@@H](C(=O)N[C@H](C(=O)O)[C@@H](C)O)NC(=O)[C@H]([C@@H](C)O)NC(=O)[C@H](CCCCN)NC(=O)[C@@H](Cc3c[nH]c4ccccc34)NC(=O)[C@H](Cc3ccc(O)cc3)NC1=O)[C@@]1(C)O[C@H]1[C@H](C)[C@@H]1C[C@@](O)(NC(=O)O1)[C@H](OC)/C=C/C=C(\C)C2 | 757 | 19 | Active | –
COc1cc2cc(c1Cl)N(C)C(=O)C[C@H](OC(=O)[C@H](C)N(C)C(=O)CCSSCCC(=O)NCCCC[C@H]1C(=O)N[C@@H](Cc3ccc(O)cc3)C(=O)N[C@H](Cc3c[nH]c4ccccc34)C(=O)N[C@@H](CCCCN)C(=O)N[C@@H]([C@@H](C)O)C(=O)N[C@@H](Cc3ccccc3)C(=O)N1C)[C@@]1(C)O[C@H]1[C@H](C)[C@@H]1C[C@@](O)(NC(=O)O1)[C@H](OC)/C=C/C=C(\C)C2 | 865 | 60 | – | 0.1
CC[C@H](C)[C@@H]([C@@H](CC(=O)N1CCC[C@H]1[C@H](OC)[C@@H](C)C(=O)N[C@H](C)[C@@H](O)c1ccccc1)OC)N(C)C(=O)[C@@H](NC(=O)[C@@H](NC)C(C)C)C(C)C (H-[NMeV]V[Dil][Dolaproine]-X1) | – | 3.7 | – | –
CO[C@H]1C(=O)[C@]2(C)[C@@H](OC)C[C@H]3OC[C@@]3(OC(C)=O)[C@H]2[C@H](OC(=O)c2ccccc2)[C@]2(O)C[C@H](OC(=O)[C@H](OC(=O)OCCSSCCCN[C@H](Cc3ccccc3)C(=O)N[C@H]3CSSC[C@@H](C(=O)N[C@H](CO)[C@@H](C)O)NC(=O)[C@H]([C@@H](C)O)NC(=O)[C@H](CCCCN)NC(=O)[C@@H](Cc4c[nH]c5ccccc45)NC(=O)[C@H](Cc4ccccc4)NC3=O)[C@@H](NC(=O)OC(C)(C)C)c3ccccc3)C(C)=C1C2(C)C | 157 | 150 | – | 0.77
COc1cc2cc(c1Cl)N(C)C(=O)C[C@H](OC(=O)[C@H](C)N(C)C(=O)CCSSCCNC(=O)[C@@H]1CSSC[C@H](NC(=O)[C@H](N)Cc3ccccc3)C(=O)N[C@@H](Cc3ccc(O)cc3)C(=O)N[C@H](Cc3c[nH]c4ccccc34)C(=O)N[C@@H](CCCCN)C(=O)N[C@@H]([C@@H](C)O)C(=O)N1)[C@@]1(C)O[C@H]1[C@H](C)[C@@H]1C[C@@](O)(NC(=O)O1)[C@H](OC)/C=C/C=C(\C)C2 | 692 | 10 | – | 0.061
COc1cc2cc(c1Cl)N(C)C(=O)C[C@H](OC(=O)[C@H](C)N(C)C(=O)CCS)[C@@]1(C)O[C@H]1[C@H](C)[C@@H]1C[C@@](O)(NC(=O)O1)[C@H](OC)/C=C/C=C(\C)C2 | – | 11 | – | –
COc1cc2cc(c1Cl)N(C)C(=O)C[C@H](OC(=O)[C@H](C)N(C)C(=O)CCC(C)(C)SSC[C@H](NC(=O)[C@@H]1CSSC[C@H](NC(=O)[C@H](N)Cc3ccccc3)C(=O)N[C@@H](Cc3ccc(O)cc3)C(=O)N[C@H](Cc3c[nH]c4ccccc34)C(=O)N[C@@H](CCCCN)C(=O)N[C@@H]([C@@H](C)O)C(=O)N1)C(N)=O)[C@@]1(C)O[C@H]1[C@H](C)[C@@H]1C[C@@](O)(NC(=O)O1)[C@H](OC)/C=C/C=C(\C)C2 | 581 | 27 | – | 0.075
COc1cc2cc(c1Cl)N(C)C(=O)C[C@H](OC(=O)[C@H](C)N(C)C(=O)CCSC1CC(=O)N(CC(=O)NC[C@H](NC(=O)[C@@H]3CSSC[C@H](NC(=O)[C@H](N)Cc4ccccc4)C(=O)N[C@@H](Cc4ccc(O)cc4)C(=O)N[C@H](Cc4c[nH]c5ccccc45)C(=O)N[C@@H](CCCCN)C(=O)N[C@@H]([C@@H](C)O)C(=O)N3)C(N)=O)C1=O)[C@@]1(C)O[C@H]1[C@H](C)[C@@H]1C[C@@](O)(NC(=O)O1)[C@H](OC)/C=C/C=C(\C)C2 (some centres not stated) | 2520 | 91 | – | 0.14
COc1cc2cc(c1Cl)N(C)C(=O)C[C@H](OC(=O)[C@H](C)N(C)C(=O)CCSSCCCN[C@H](Cc1ccccc1)C(=O)N[C@H]1CSSC[C@@H](C(=O)N[C@H](CO)[C@@H](C)O)NC(=O)[C@H]([C@@H](C)O)NC(=O)[C@H](CCCCN)NC(=O)[C@@H](Cc3c[nH]c4ccccc34)NC(=O)[C@H](Cc3ccccc3)NC1=O)[C@@]1(C)O[C@H]1[C@H](C)[C@@H]1C[C@@](O)(NC(=O)O1)[C@H](OC)/C=C/C=C(\C)C2 | 221 | 30 | Active | 0.12
COc1cc2cc(c1Cl)N(C)C(=O)C[C@H](OC(=O)[C@H](C)N(C)C(=O)CCSC1CC(=O)N(CCCNC(=O)CNC(=O)[C@H](CC(C)C)NC(=O)[C@H](Cc3ccccc3)NC(=O)CNC(=O)CCCCCN3C(=O)CC(SCCCN[C@H](Cc4ccccc4)C(=O)N[C@H]4CSSC[C@@H](C(=O)N[C@H](CO)[C@@H](C)O)NC(=O)[C@H]([C@@H](C)O)NC(=O)[C@H](CCCCN)NC(=O)[C@@H](Cc5c[nH]c6ccccc56)NC(=O)[C@H](Cc5ccccc5)NC4=O)C3=O)C1=O)[C@@]1(C)O[C@H]1[C@H](C)[C@@H]1C[C@@](O)(NC(=O)O1)[C@H](OC)/C=C/C=C(\C)C2 (some centres not stated) | 202 | 75 | – | 0.14
COc1cc2cc(c1Cl)N(C)C(=O)C[C@H](OC(=O)[C@H](C)N(C)C(=O)CCSSC[C@@H](CO)NC(=O)[C@@H]1CSSC[C@H](NC(=O)[C@H](N)Cc3ccccc3)C(=O)N[C@@H](Cc3ccc(O)cc3)C(=O)N[C@H](Cc3c[nH]c4ccccc34)C(=O)N[C@@H](CCCCN)C(=O)N[C@@H]([C@@H](C)O)C(=O)N1)[C@@]1(C)O[C@H]1[C@H](C)[C@@H]1C[C@@](O)(NC(=O)O1)[C@H](OC)/C=C/C=C(\C)C2 | 1390 | 42 | – | 0.018
COc1cc2cc(c1Cl)N(C)C(=O)C[C@H](OC(=O)[C@H](C)N(C)C(=O)CCSSCCCN[C@H](Cc1ccccc1)C(=O)N[C@H]1CSSC[C@@H](C(=O)N[C@@H](Cc3c[nH]c4ccccc34)C(N)=O)NC(=O)[C@H](C(C)C)NC(=O)[C@H](CCCCN)NC(=O)[C@@H](Cc3c[nH]c4ccccc34)NC(=O)[C@H](Cc3ccc(O)cc3)NC1=O)[C@@]1(C)O[C@H]1[C@H](C)[C@@H]1C[C@@](O)(NC(=O)O1)[C@H](OC)/C=C/C=C(\C)C2 | 115 | 22 | Active | 0.19
CC[C@H](C)[C@@H]([C@@H](CC(=O)N1CCC[C@H]1[C@H](OC)[C@@H](C)C(=O)N[C@H](C)[C@@H](O)c1ccccc1)OC)N(C)C(=O)[C@@H](NC(=O)[C@H](C(C)C)N(C)C(=O)OCCSSC[C@H](NC(=O)[C@@H]1CSSC[C@H](NC(=O)[C@H](N)Cc2ccccc2)C(=O)N[C@@H](Cc2ccc(O)cc2)C(=O)N[C@H](Cc2c[nH]c3ccccc23)C(=O)N[C@@H](CCCCN)C(=O)N[C@@H]([C@@H](C)O)C(=O)N1)C(N)=O)C(C)C | 1430 | 1260 | – | 0.18
CO[C@H]1C(=O)[C@]2(C)[C@@H](OC)C[C@H]3OC[C@@]3(OC(C)=O)[C@H]2[C@H](OC(=O)c2ccccc2)[C@]2(O)C[C@H](OC(=O)[C@H](O)[C@@H](NC(=O)OC(C)(C)C)c3ccccc3)C(C)=C1C2(C)C [CABAZITAXEL] | – | 0.26 | – | –
